Tests used:
Mus musculus [1] = assay: BDF1 male mice were administered with 100 mg/kg ip and percent change in iron levels was determined in Liver; type: functional; details: route intraperitoneal
Summary of the method: (§1)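 Male BDF1 mice made iron-overloaded by transfusion of washed, heat-treated (50 °C, 30 min) canine red cells. Dosing began 2 days after the last transfusion, once daily for 7 days, in distilled water or 2% Polysorbate 80 suspension. Daily group urine was collected. Pooled feces were digested in 1 N HCl (90 °C, 30 min). Liver and spleen were homogenized in saline. Iron was measured by atomic absorption and expressed as % change vs transfused controls.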

Mus musculus [2] = assay: BDF1 male mice were administered with 100 mg/kg po and percent change in iron levels was determined in Spleen; type: functional; summary of the method: as §1
Mus musculus [3] = assay: BDF1 male mice were administered with 150 mg/kg po and percent change in iron levels was determined in Feces; type: functional; summary of the method: as §1
Rattus norvegicus [4] = assay: Percent change in iron levels was determined in urine using iron overload rat model where the route of administration is Intraperitoneal; type: functional
Mus musculus [5] = assay: BDF1 male mice were administered with 100 mg/kg ip and percent change in iron levels was determined in Urine; type: functional; details: route intraperitoneal; summary of the method: as §1
Mus musculus [6] = assay: BDF1 male mice were administered with 100 mg/kg po and percent change in iron levels was determined in Urine; type: functional; summary of the method: as §1
Mus musculus [7] = assay: BDF1 male mice were administered with the compound and number of survivors was determined at a dose 150 mg/kg peroral out of 10 tested; type: functional; details: route oral
Summary of the method: (§2)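 Male BDF1 mice were iron-loaded by transfusion of canine red cells. The cells were heparinised, washed twice in isotonic saline and heated at 50 °C for 30 min. Dosing started two days after the last transfusion, once daily for 7 consecutive days. Compounds were given in distilled water or as a fine aqueous suspension with Polysorbate 80 (2% final). Toxic signs were recorded daily and survivors counted per group.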

Rattus norvegicus [8] = assay: Percent change in iron levels was determined in urine using iron overload rat model where the route of administration is Peroral; type: functional
Rattus norvegicus [9] = assay: Percent change in iron levels was determined in feces using iron overload rat model where the route of administration is Intraperitoneal; type: functional
Mus musculus [10] = assay: BDF1 male mice were administered with 100 mg/kg ip and percent change in iron levels was determined in Spleen; type: functional; details: route intraperitoneal; summary of the method: as §1
Mus musculus [11] = assay: BDF1 male mice were administered with the compound and number of survivors was determined at a dose 100 mg/kg peroral out of 10 tested; type: functional; details: route oral; summary of the method: as §2
Rattus norvegicus [12] = assay: Percent change in iron levels was determined in feces using iron overload rat model where the route of administration is Peroral; type: functional
Mus musculus [13] = assay: BDF1 male mice were administered with 100 mg/kg po and percent change in iron levels was determined in Liver; type: functional; summary of the method: as §1
Mus musculus [14] = assay: BDF1 male mice were administered with 150 mg/kg po and percent change in iron levels was determined in Liver; type: functional; summary of the method: as §1
Mus musculus [15] = assay: BDF1 male mice were administered with the compound and number of survivors was determined at a dose 100 mg/kg intraperitoneal out of 10 tested; type: functional; summary of the method: as §2
Mus musculus [16] = assay: BDF1 male mice were administered with 150 mg/kg po and percent change in iron levels was determined in Urine; type: functional; summary of the method: as §1
Mus musculus [17] = assay: BDF1 male mice were administered with 100 mg/kg ip and percent change in iron levels was determined in Feces; type: functional; details: route intraperitoneal; summary of the method: as §1
Mus musculus [18] = assay: BDF1 male mice were administered with 150 mg/kg po and percent change in iron levels was determined in Spleen; type: functional; summary of the method: as §1
Mus musculus [19] = assay: BDF1 male mice were administered with 100 mg/kg po and percent change in iron levels was determined in Feces; type: functional; summary of the method: as §1
Mus musculus [20] = assay: BDF1 male mice were administered with the compound orally and number of survivors was determined out of 10 tested at a dose 50 mg/kg peroral; type: functional; details: route oral; summary of the method: as §2
Mus musculus [21] = assay: BDF1 male mice were administered with the compound orally and number of survivors was determined out of 10 tested at a dose 100 mg/kg peroral; type: functional; details: route oral; summary of the method: as §2
[22] = Half life was determined titrimetrically at pH 7.5 in the presence of Zn(II)Half life was determined (measured in water)
[23] = Half life was determined titrimetrically at pH 7.5 in the presence of Cu(II) Half life was determined
Mus musculus [24] = assay: BDF1 male mice were administered with 25 mg/kg orally and percent change in iron levels was determined in Liver; type: functional; details: route oral
Summary of the method: (§3)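 Hypertransfused male BDF1 mice (canine red cells, washed and heated at 50 °C for 30 min) were dosed orally for 7 days with compound in distilled water or a fine suspension with Polysorbate 80 (2% final). Daily group urine and pooled feces (1 N HCl digest, 90 °C, 30 min, triplicate) were collected, and liver and spleen were homogenized. Iron was measured by atomic absorption and reported as % change vs transfused control.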

Mus musculus [25] = assay: BDF1 male mice were administered with the compound orally and number of survivors was determined out of 10 tested at a dose 200 mg/kg peroral; type: functional; details: route oral; summary of the method: as §2
Mus musculus [26] = assay: BDF1 male mice were administered with 100 mg/kg orally and percent change in iron levels was determined in Urine; type: functional; details: route oral; summary of the method: as §1
[27] = First order rate constant was determined titrimetrically at pH 7.5 in the presence of Co(II)
[28] = Half life was determined titrimetrically at pH 10.5 in the presence of Fe(III)Half life was determined (measured in water); type: ADME; details: pH 7.5, in the assay text read “pH 7.5” for “pH 10.5”
Summary of the method: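 Metal and chelator were each 5 × 10⁻⁴ M. Constant pH was held with 0.05 M NaOH. Hydrolysis rate came from base consumption, with first-order kinetics.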

[29] = First order rate constant was determined titrimetrically at pH 7.5 in the presence of Zn(II)
Mus musculus [30] = assay: BDF1 male mice were administered with 25 mg/kg orally and percent change in iron levels was determined in Spleen; type: functional; details: route oral; summary of the method: as §3
Mus musculus [31] = assay: BDF1 male mice were administered with 100 mg/kg orally and percent change in iron levels was determined in Liver; type: functional; details: route oral; summary of the method: as §1
Mus musculus [32] = assay: BDF1 male mice were administered with 25 mg/kg orally and percent change in iron levels was determined in Urine; type: functional; details: route oral; summary of the method: as §3
[33] = First order rate constant was determined titrimetrically at pH 10.5 in the absence of metal iron; type: ADME
Mus musculus [34] = assay: BDF1 male mice were administered with 200 mg/kg orally and percent change in iron levels was determined in Feces; type: functional; details: route oral; summary of the method: as §1
[35] = First order rate constant was determined titrimetrically at pH 7.5 in the presence of Cu(II)
Mus musculus [36] = assay: BDF1 male mice were administered with 25 mg/kg orally and percent change in iron levels was determined in Feces; type: functional; details: route oral; summary of the method: as §3
[37] = Half life was determined titrimetrically at pH 10.5 in the absence of metal ironHalf life was determined Spectrophotometrically; type: ADME
Mus musculus [38] = assay: BDF1 male mice were administered with 50 mg/kg orally and percent change in iron levels was determined in Liver; type: functional; details: route oral; summary of the method: as §3
Mus musculus [39] = assay: BDF1 male mice were administered with 200 mg/kg orally and percent change in iron levels was determined in Liver; type: functional; details: route oral; summary of the method: as §1
Mus musculus [40] = assay: BDF1 male mice were administered with the compound orally and number of survivors at a dose 25 mg/kg peroral was determined out of 10 tested; type: functional; details: route oral; summary of the method: as §2
Mus musculus [41] = assay: BDF1 male mice were administered with 100 mg/kg orally and percent change in iron levels was determined in Feces; type: functional; details: route oral; summary of the method: as §1
Mus musculus [42] = assay: BDF1 male mice were administered with 200 mg/kg orally and percent change in iron levels was determined in Spleen; type: functional; details: route oral; summary of the method: as §1
Mus musculus [43] = assay: BDF1 male mice were administered with 50 mg/kg orally and percent change in iron levels was determined in Spleen; type: functional; details: route oral; summary of the method: as §3
[44] = Half life was determined titrimetrically at pH 7.5 in the presence of Co(II)Half life was determined (measured in water)
Mus musculus [45] = assay: BDF1 male mice were administered with 50 mg/kg orally and percent change in iron levels was determined in Urine; type: functional; details: route oral; summary of the method: as §3
[46] = Half life was determined titrimetrically at pH 7.5 in the presence of Fe(III)Half life was determined
Mus musculus [47] = assay: BDF1 male mice were administered with 100 mg/kg orally and percent change in iron levels was determined in Spleen; type: functional; details: route oral; summary of the method: as §1
[48] = Compound was evaluated for lethal dose after intraperitoneal administration using iron overload rat model; type: toxicity, organism-based; details: in vivo, ip
Mus musculus [49] = assay: BDF1 male mice were administered with 50 mg/kg orally and percent change in iron levels was determined in Feces; type: functional; details: route oral; summary of the method: as §3
Mus musculus [50] = assay: BDF1 male mice were administered with 200 mg/kg orally and percent change in iron levels was determined in Urine; type: functional; details: route oral; summary of the method: as §1

CCCCCOC(=O)CN(CCN(CC(=O)OCCCCC)Cc1ccccc1O)Cc1ccccc1O
Iron change (Mus musculus [1]): -33% | Iron change (Mus musculus [2]): 12% | Iron change (Mus musculus [3]): -69% | Iron change (Rattus norvegicus [4]): 215% | Iron change (Mus musculus [5]): 117% | Iron change (Mus musculus [6]): 43% | No. of survivors (Mus musculus [7]): 8 | Iron change (Rattus norvegicus [8]): 390% | Iron change (Rattus norvegicus [9]): 114% | Iron change (Mus musculus [10]): -2% | No. of survivors (Mus musculus [11]): 10 | Iron change (Rattus norvegicus [12]): 268% | Iron change (Mus musculus [13]): -12% | Iron change (Mus musculus [14]): -60% | No. of survivors (Mus musculus [15]): 10 | Iron change (Mus musculus [16]): 132% | Iron change (Mus musculus [17]): 24% | Iron change (Mus musculus [18]): -11% | Iron change (Mus musculus [19]): -3%

COC(=O)CN(CCN(CC(=O)OC)Cc1ccccc1O)Cc1ccccc1O
No. of survivors (Mus musculus [20]): 10 | No. of survivors (Mus musculus [21]): 10 | half-life [22]: 0.318 h | half-life [23]: 2.25 h | Iron change (Mus musculus [24]): -20% | No. of survivors (Mus musculus [25]): 10 | Iron change (Mus musculus [26]): 34% | 10E2 k1 [27]: 0.436 min⁻¹ | half-life [28]: 5.4 min | 10E2 k1 [29]: 3.66 min⁻¹ | Iron change (Mus musculus [30]): -7% | Iron change (Mus musculus [31]): -42% | Iron change (Rattus norvegicus [4]): 694% | Iron change (Mus musculus [32]): 30% | 10E2 k1 [33]: 0.325 min⁻¹ | Iron change (Mus musculus [34]): -71% | 10E2 k1 [35]: 0.513 min⁻¹ | Iron change (Mus musculus [36]): -10% | half-life [37]: 3.57 h | Iron change (Mus musculus [38]): -27% | Iron change (Mus musculus [39]): -53% | No. of survivors (Mus musculus [40]): 10 | Iron change (Mus musculus [41]): -2% | Iron change (Rattus norvegicus [8]): 588% | Iron change (Mus musculus [42]): -29% | Iron change (Mus musculus [43]): -12% | Iron change (Rattus norvegicus [9]): 390% | half-life [44]: 2.72 h | Iron change (Rattus norvegicus [12]): 369% | Iron change (Mus musculus [45]): 49% | half-life [46]: 0.328 h | Iron change (Mus musculus [47]): -12% | LD50 [48]: ≥ 800 mg/kg | Iron change (Mus musculus [49]): 8% | Iron change (Mus musculus [50]): 127%

— ChEMBL document CHEMBL1123309, “Esters and lactones of phenolic amino carboxylic acids: prodrugs for iron chelation” (J Med Chem, 1986)
